The record followed here is ChEMBL document CHEMBL2413015, “Synthesis, evaluation and molecular dynamics study of some new 4-aminopyridine semicarbazones as an antiamnesic and cognition enhancing agents” (Bioorg Med Chem, 2013).

Series [1] has as its target T1, Acetylcholinesterase (Electrophorus electricus, UniProt O42275). Briefly: Inhibition of electric eel AChE using acetylthiocholine iodide as substrate preincubated for 20 mins prior to substrate addition by Ellman's method. (Ellman's reagent forms a yellow product with free thiols.)
Series [2] has as its system Rattus norvegicus. Briefly: Activity at AChE in Charles Foster rat hippocampus assessed as substrate hydrolyzed per mg of protein at 5 mg/kg, po for 8 days by Ellman's method (reference value: 47.50 +/- 0.84 mol/min). In kind it is functional.
The test system of series [3] is Rattus norvegicus. Briefly: Cognitive enhancing effect in Charles Foster rat assessed as reversal of scopolamine-induced amnesia measured as transfer latency at 5 mg/kg, po for 8 days administered 1 hr prior to scopolamine-challenge on day 7 measured on day 8 by elevated plus maze test (reference value: 62.17 +/- 0.47 seconds). In kind it is functional.
Series [4] in a line: Selectivity ratio of IC50 for human serum BChE to IC50 for electric eel AChE. In a few lines: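 Ratio of IC50 (BChE) to IC50 (AChE). Both came from Ellman assays at 0.1 M phosphate pH 8.0 and 0.02 unit/mL enzyme: AChE (stock in phosphate buffer) with acetylthiocholine, human serum BChE (stock in 0.1% gelatine) with butyrylthiocholine.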
Series [5] has as its system Rattus norvegicus. Briefly: Cognitive enhancing effect in Wistar rat assessed as reversal of learning impairment measured as transfer latency at 5 mg/kg, po for 8 days measured on first day of test by elevated plus maze test (reference value: 70.846 +/- 0.76 seconds). The class given is functional. In a few lines:
(§1)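 Oral dosing at 5 or 10 mg/kg for 8 days, suspended in 0.3% carboxymethyl cellulose; vehicle-treated controls. Transfer latency on elevated plus maze measured on first and second days of exposure (treatment days 7 and 8). Mean ± SEM, n = 6, one-way ANOVA versus vehicle control.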

In series [6] the test system is Rattus norvegicus. Briefly: Activity at AChE in Charles Foster rat hypothalamus assessed as substrate hydrolyzed per mg of protein at 5 mg/kg, po for 8 days by Ellman's method (reference value: 40.50 +/- 0.76 mol/min). In kind it is functional.
Series [7] has as its system Rattus norvegicus. Briefly: Activity at AChE in Charles Foster rat prefrontal cortex assessed as substrate hydrolyzed per mg of protein at 5 mg/kg, po for 8 days by Ellman's method (reference value: 45.83 +/- 0.94 mol/min). In kind it is functional.
For series [8], the system named is Rattus norvegicus. Briefly: Cognitive enhancing effect in Wistar rat assessed as reversal of learning impairment measured as transfer latency at 5 mg/kg, po for 8 days measured on second day of test by elevated plus maze test (reference value: 66.824 +/- 0.47 seconds). In kind it is functional. A digest of the protocol:
as §1

Series [9] has as its system Rattus norvegicus. Briefly: Activity at AChE in Charles Foster rat hypothalamus assessed as substrate hydrolyzed per mg of protein at 10 mg/kg, po for 8 days by Ellman's method (reference value: 40.50 +/- 0.76 mol/min). The class given is functional.
For series [10], the system named is Rattus norvegicus. Briefly: Activity at AChE in Charles Foster rat hippocampus assessed as substrate hydrolyzed per mg of protein at 10 mg/kg, po for 8 days by Ellman's method (reference value: 47.50 +/- 0.84 mol/min). In kind it is functional.
In series [11] the test system is Rattus norvegicus. Briefly: Cognitive enhancing effect in Charles Foster rat assessed as reversal of scopolamine-induced amnesia measured as transfer latency at 5 mg/kg, po for 8 days administered 1 hr prior to scopolamine-challenge on day 7 measured on same day by elevated plus maze test (reference value: 67.83 +/- 0.94 seconds). In kind it is functional.
Series [12] concerns Rattus norvegicus. Briefly: Cognitive enhancing effect in Charles Foster rat assessed as reversal of scopolamine-induced amnesia measured as transfer latency at 10 mg/kg, po for 8 days administered 1 hr prior to scopolamine-challenge on day 7 measured on same day by elevated plus maze test (reference value: 67.83 +/- 0.94 seconds). In kind it is functional.
For series [13], the system named is Rattus norvegicus. Briefly: Cognitive enhancing effect in Charles Foster rat assessed as reversal of scopolamine-induced amnesia measured as transfer latency at 10 mg/kg, po for 8 days administered 1 hr prior to scopolamine-challenge on day 7 measured on day 8 by elevated plus maze test (reference value: 62.17 +/- 0.47 seconds). In kind it is functional.
For series [14], the target named is T2, Cholinesterase (Homo sapiens, UniProt P06276). Briefly: Competitive inhibition of human serum BChE using butyrylthiocholine iodide as substrate by Lineweaver-Burk plot analysis. A digest of the protocol:
(§2)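 Ellman assay in phosphate buffer pH 8 with a fixed amount of cholinesterase. Thiocholine substrate was varied from below to above, but near, Km, with or without inhibitor. Inhibition type was assigned from Lineweaver–Burk plots.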

Series [15] concerns Rattus norvegicus. Briefly: Toxicity in albino rat assessed as change in normal behavioral response upto 100 mg/kg after 30 mins to 48 hrs. The class given is organism-based. On the set-up: dose 100 mg/kg. The following applies: in vivo. In a few lines: (§3)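 Acute toxicity followed OECD guidelines. Nulliparous, non-pregnant female albino rats (120–150 g) were fasted overnight with water ad libitum. Graded oral doses up to 100 mg/kg were given in 0.3% carboxymethyl cellulose. Rats were observed continuously for 30 min, at 2 h and up to 48 h for behavioural or autonomic changes, tremors, convulsions, salivation, diarrhoea, sleep, lacrimation, cardiovascular signs, feeding and mortality.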

The test system of series [16] is Rattus norvegicus. Briefly: Toxicity in albino rat assessed as mortality upto 100 mg/kg after 30 mins to 48 hrs. The class given is organism-based. More on the design: dose 100 mg/kg. The following applies: in vivo. In a few lines:
as §3

In series [17] the test system is Rattus norvegicus. Briefly: Cognitive enhancing effect in po dosed Wistar rat assessed as reversal of learning impairment measured as transfer latency administered for 8 days by elevated plus maze test. The class given is functional, organism-based. A digest of the protocol: as §1
For series [18], the system named is Rattus norvegicus. Briefly: Cognitive enhancing effect in Wistar rat assessed as reversal of learning impairment measured as transfer latency at 10 mg/kg, po for 8 days measured on second day of test by elevated plus maze test (reference value: 66.824 +/- 0.47 seconds). The class given is functional. A digest of the protocol: as §1
In series [19] the test system is Rattus norvegicus. Briefly: Activity at AChE in Charles Foster rat prefrontal cortex assessed as substrate hydrolyzed per mg of protein at 10 mg/kg, po for 8 days by Ellman's method (reference value: 45.83 +/- 0.94 mol/min). The class given is functional.
Series [20] deals with T2, Cholinesterase. Briefly: Inhibition of human serum BChE using butyrylthiocholine iodide as substrate preincubated for 20 mins prior to substrate addition by Ellman's method. A digest of the protocol: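 Human serum BChE was dissolved in 0.1% gelatine. The final mix held 0.1 M phosphate pH 8.0, DTNB, 0.02 unit/mL enzyme and butyrylthiocholine iodide. Five inhibitor concentrations spanning 20–80% inhibition were preincubated with enzyme for 20 min at 37 °C, then substrate was added. Rate was read at 412 nm over 5 min against an enzyme-free blank. Each point was run in triplicate, and IC50 was read graphically from log concentration–% inhibition curves.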

Series [21] has as its system Rattus norvegicus. Briefly: Cognitive enhancing effect in Wistar rat assessed as reversal of learning impairment measured as transfer latency at 10 mg/kg, po for 8 days measured on first day of test by elevated plus maze test (reference value: 70.846 +/- 0.76 seconds). The class given is functional. In a few lines:
as §1

Series [22] has as its target T1, Acetylcholinesterase. Briefly: Competitive inhibition of electric eel AChE using acetylthiocholine iodide as substrate by Lineweaver-Burk plot analysis. In a few lines: as §2

Structures are written as SMILES. A value given as a limit tells only on which side of the number the result lay.

T1 sequence (O42275 whole entry): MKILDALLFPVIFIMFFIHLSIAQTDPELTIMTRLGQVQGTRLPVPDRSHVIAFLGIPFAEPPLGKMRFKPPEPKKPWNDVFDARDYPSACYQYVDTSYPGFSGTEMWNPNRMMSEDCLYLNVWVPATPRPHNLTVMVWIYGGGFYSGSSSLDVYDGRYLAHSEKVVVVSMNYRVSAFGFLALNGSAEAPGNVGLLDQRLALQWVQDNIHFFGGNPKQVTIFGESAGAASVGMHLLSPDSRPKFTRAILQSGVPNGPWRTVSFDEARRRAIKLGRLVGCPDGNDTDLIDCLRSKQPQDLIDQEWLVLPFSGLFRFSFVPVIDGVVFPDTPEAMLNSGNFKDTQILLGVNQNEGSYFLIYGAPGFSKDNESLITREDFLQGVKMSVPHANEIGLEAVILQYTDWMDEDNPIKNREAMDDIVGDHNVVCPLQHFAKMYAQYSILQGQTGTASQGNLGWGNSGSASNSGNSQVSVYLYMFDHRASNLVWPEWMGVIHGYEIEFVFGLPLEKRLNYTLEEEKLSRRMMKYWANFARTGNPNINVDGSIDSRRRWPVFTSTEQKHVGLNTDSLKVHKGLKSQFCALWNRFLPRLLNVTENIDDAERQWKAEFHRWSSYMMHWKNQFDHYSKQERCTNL
T2 sequence (P06276 whole entry): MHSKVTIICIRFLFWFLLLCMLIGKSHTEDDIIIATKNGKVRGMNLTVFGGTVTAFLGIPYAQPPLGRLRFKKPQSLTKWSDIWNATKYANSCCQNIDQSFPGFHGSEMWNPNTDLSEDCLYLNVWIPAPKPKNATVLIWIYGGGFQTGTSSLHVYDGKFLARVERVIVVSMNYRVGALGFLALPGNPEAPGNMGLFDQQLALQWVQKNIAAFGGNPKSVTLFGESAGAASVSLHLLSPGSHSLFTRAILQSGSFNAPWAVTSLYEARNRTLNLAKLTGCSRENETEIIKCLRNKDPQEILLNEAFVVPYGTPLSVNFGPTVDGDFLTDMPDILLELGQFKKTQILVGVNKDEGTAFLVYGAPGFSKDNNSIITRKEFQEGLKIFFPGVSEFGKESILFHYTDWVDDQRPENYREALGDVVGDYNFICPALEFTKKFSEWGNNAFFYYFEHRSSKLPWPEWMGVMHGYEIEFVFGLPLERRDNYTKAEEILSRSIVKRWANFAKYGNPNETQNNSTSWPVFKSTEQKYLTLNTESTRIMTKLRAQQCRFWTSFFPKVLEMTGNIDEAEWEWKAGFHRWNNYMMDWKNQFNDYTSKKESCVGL

The Ki is the equilibrium dissociation constant of an inhibitor or competing ligand from its target. A higher Ki goes with lower affinity. On to `O=C(N/N=C/c1ccccc1)Nc1ccncc1`, for which the IC50 in series [1] (read-out: IC50) turned out to be 82.3 µM; in [20], 845 µM. For the same compound, the Activity in series [2] is 42.33 mol/min; in series [6] it was 36.5 mol/min; in series [7] it was 42.03 mol/min; in [9], 35.83 mol/min; in series [10] it was 41 mol/min; in [15], “Non-toxic”. In addition, the Activity entry in [16] was “Non-toxic”; in series [17], “Dose-dependent effect”; in series [19] it was 40.5 mol/min. Moreover, the Time was determined as 69.33 s in [3]; 59.17 s in [5]; 53.33 s in series [8]; 74.17 s in series [11]; 70.33 s in series [12]; 66.17 s in series [13]. In addition, the Time in [18] amounted to 51 s; in series [21], 58.33 s. Besides, the Ratio IC50 in series [4] stood at 10.3. Moreover, the Ki was found to be 685 µM in series [14] and 88.6 µM in series [22].

Take `COc1ccc(/C=N/NC(=O)Nc2ccncc2)cc1OC`: the IC50 in series [1] (read-out: IC50) came out at 12.7 µM; in series [20] it was 426 µM. In addition, the Activity is 38.17 mol/min in [2]; 35.33 mol/min in series [6]; 36.87 mol/min in series [7]; 33.17 mol/min in series [9]; 35.83 mol/min in series [10]; “Non-toxic” in [15]. The figures for the Activity entry in series [16], in series [17] and in series [19] were “Non-toxic”, “Dose-dependent effect” and 35.17 mol/min, respectively. For the same compound, the Time in series [3] worked out at 62.17 s; in series [5], 52.17 s; in [8], 44.5 s; in [11], 67.17 s; in series [12], 64.83 s; in [13], 57.17 s. The Time in series [18] is given as 40.5 s; in [21], 49.33 s. The Ratio IC50 in [4] was 33.6. The values for the Ki in [14] and in series [22] were 283 µM and 10.3 µM, respectively.

For the compound `NNC(=O)Nc1ccncc1`, the values for the IC50 in series [1] (read-out: IC50) and in series [20] were 211 µM and > 1000 µM, respectively. Moreover, the Activity in [2] is reported as 44.5 mol/min; in series [6], 37.47 mol/min; in series [7], 42.33 mol/min; in series [9], 37.17 mol/min; in series [10], 43.67 mol/min; in series [15], “Non-toxic”. The Activity result in [16] was “Non-toxic”; in series [17] it was “Dose-dependent effect”; in [19], 42.17 mol/min. The Time in [3] amounted to 71.83 s; in series [5], 65 s; in series [8], 60.5 s; in series [11] it was 78 s; in [12], 75.5 s; in [13], 69.83 s. For the same compound, the values for the Time in series [18] and in [21] were 59.33 s and 64 s, respectively.

In the case of `COc1ccc(/C=N/NC(=O)Nc2ccncc2)cc1`, the IC50 in [1] (read-out: IC50) is 48.3 µM; in [1] (read-out: pIC50 (converted)), 49 µM; in series [20] it was 786 µM. Besides, the Activity in series [2] is on record as 40.33 mol/min; in series [6] it was 35.17 mol/min; in series [7] it was 39.5 mol/min; in series [9], 36.83 mol/min; in [10], 37.5 mol/min; in series [15] it was “Non-toxic”. For the same compound, the Activity entry is “Non-toxic” in series [16], “Dose-dependent effect” in series [17] and 37.83 mol/min in series [19]. Besides, the Time in [3] amounted to 65.83 s; in [5], 56.17 s; in series [8], 50.5 s; in series [11], 70.17 s; in [12], 67.83 s; in [13], 63.33 s. The Time in series [18] is 48.67 s; in series [21] it was 56.33 s. For the same compound, in [4], the Ratio IC50 was 16.3. The Ki turned out to be 624 µM in series [14] and 35.5 µM in series [22].

With `COc1cc2c(cc1OC)C(=O)C(CC1CCN(Cc3ccccc3)CC1)C2` (stereo not given) [DONEPEZIL], the Activity is 32.38 mol/min in series [2]; 28.54 mol/min in [6]; 31.25 mol/min in series [7]; 26.82 mol/min in series [9]; 30.86 mol/min in series [10]; “Dose-dependent effect” in series [17]. Also, the Activity in series [19] is 28.24 mol/min. For the same compound, the Time in [3] amounted to 55.42 s; in [5] it was 45.14 s; in series [8] it was 39.1 s; in series [11], 64.2 s; in series [12] it was 61.25 s; in [13], 53.86 s. Besides, the figures for the Time in series [18] and in series [21] were 37.67 s and 43.17 s, respectively.

In the case of `NC(=O)Nc1ccncc1`, the IC50 in series [1] (read-out: IC50) was 274 µM; in [20] it was > 1000 µM. Further, the Activity in series [2] was 44.5 mol/min; in [6], 37.5 mol/min; in [7] it was 43 mol/min; in series [9], 37.33 mol/min; in series [10], 44.17 mol/min; in [15], “Non-toxic”. Further, the Activity result in series [16] is “Non-toxic”; in series [17], “Dose-dependent effect”; in series [19], 42.5 mol/min. Besides, the Time is 75 s in series [3]; 66.2 s in series [5]; 61.25 s in series [8]; 80.83 s in [11]; 77.83 s in series [12]; 73 s in series [13]. For the same compound, the Time in series [18] was determined as 60.17 s; in [21], 65.12 s.
